M18AAP inhibitor: PfM18AAP enzyme inhibition; inhibition, % at 7.35 µM; recombinant PfM18AAP, H-Glu-NHMec fluorogenic cleavage; actives 1.2% (n = 290,000);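 active = inhibition above the campaign mean inhibition over all tested compounds plus 3 SD, cut at about 28% in these data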
UPR CHOP act: apoptotic UPR (CHOP) activation. CHO-CHOP luciferase reporter, luminescence; percent of tunicamycin response over DMSO baseline. activation, % at 10 µM. actives 0.34% (n = 330,000). AID 449763;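 active = at 10 µM dose, activation of 40% or more, normalized to positive control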
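System: CHO CHOP reporter cells. Amount: 500 cells per well. Buffer or medium: F12 medium, 10% FBS. Compound dosing: one dose, 10 µM in 0.5% DMSO. Incubation: 6 h compound exposure at 37 °C after overnight seeding. Technique: Steady-Glo luciferase luminescence. Benchmarks: tunicamycin and DMSO controls.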
HCV NS3 hel inh: inhibitors of Hepatitis C virus NS3 helicase | NS3 helicase DNA unwinding, Cy5 molecular beacon fluorescence | inhibition, % at 10.9 µM | actives 0.56% (n = 290,000) | AID 1800;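 active = inhibition above the mean of all tested compounds plus 3 SD, set per campaign, cut at about 35% in these data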
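test system = hepatitis C virus NS3 helicase domain fragment enzyme | reagent = annealed dual-labelled DNA beacon duplex, ATP-started | times = 1 h at 25 °C | detection = Cy5 fluorescence, 0 and 60 min reads | read-out basis = percent inhibition from t60/t0 fluorescence ratio | control set = DMSO and thioflavine S | replication = one well per compound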
XBP1 UPR activ: activators of adaptive arm of unfolded protein response (XBP1); CHO-XBP1 luciferase reporter, IRE1-XBP1 UPR activation, luminescence; percent of tunicamycin response, DMSO as zero; actives 0.33% (n = 330,000); activation, % at 20 µM;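 active = versus positive control, 20 µM dose yields 30% or more activation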
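incubation = overnight seeding at 37 °C, 6 h compound treatment at 37 °C | assay system = CHO-XBP1 cells stably carrying IRE1-XBP1-driven luciferase reporter | input = 1000 cells per well | detection = luciferase luminescence | dosing = single point, 20 µM final compound, 1% DMSO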
p97 inhibitor: inhibitors of human p97 ATPase. P55072. recombinant p97 ATPase, Kinase-Glo ATP luminescence, 3 h. inhibition, % at 8 µM. actives 0.42% (n = 220,000). AID 1481; in the data active = inhibition above about 15%
Target sequence (P55072 whole entry, looked up): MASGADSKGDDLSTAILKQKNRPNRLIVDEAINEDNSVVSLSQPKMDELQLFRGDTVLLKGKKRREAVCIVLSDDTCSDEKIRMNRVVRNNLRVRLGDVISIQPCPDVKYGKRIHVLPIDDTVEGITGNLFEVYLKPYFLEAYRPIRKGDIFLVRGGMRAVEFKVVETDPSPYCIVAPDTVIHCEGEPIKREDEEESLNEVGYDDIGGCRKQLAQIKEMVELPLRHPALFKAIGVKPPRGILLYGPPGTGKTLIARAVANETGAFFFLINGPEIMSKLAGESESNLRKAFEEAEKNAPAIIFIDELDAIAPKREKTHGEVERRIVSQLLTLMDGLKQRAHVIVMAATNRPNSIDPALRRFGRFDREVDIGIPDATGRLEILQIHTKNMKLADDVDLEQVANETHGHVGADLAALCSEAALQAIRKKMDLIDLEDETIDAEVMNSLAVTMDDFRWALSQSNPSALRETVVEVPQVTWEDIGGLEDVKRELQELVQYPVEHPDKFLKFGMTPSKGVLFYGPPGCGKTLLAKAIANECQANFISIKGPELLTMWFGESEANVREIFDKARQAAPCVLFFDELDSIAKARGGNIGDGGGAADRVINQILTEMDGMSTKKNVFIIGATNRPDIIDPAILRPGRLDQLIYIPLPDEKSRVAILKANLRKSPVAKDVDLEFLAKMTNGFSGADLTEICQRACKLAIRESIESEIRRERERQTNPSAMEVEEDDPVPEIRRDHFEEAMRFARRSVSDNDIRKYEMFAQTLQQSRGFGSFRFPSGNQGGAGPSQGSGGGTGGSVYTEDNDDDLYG
CHOP inh: inhibitors of CHOP induction in ER stress response. inhibition, % at 10 µM. actives 3.8% (n = 220,000). CHO-K1 CHOP-promoter luciferase, tunicamycin-induced, 15-18 h;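 active = compounds that reduced the stress-induced luciferase reporter signal by more than about 70% of percent inhibition, limit read from the data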
CHOP inh conf: confirmation of CHOP induction inhibitors | inhibition, % at 10 µM | AID 504437 | shares compounds with CHOP inh | CHO-CHOP promoter luciferase reporter, tunicamycin-induced, luminescence | actives 45% (n = 2,100);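 active = mean of three repeat readings of reporter signal inhibition above a set limit, cut at about 70% in these data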
Each line names hits and unclear results; the compound was inactive in the other large screens (follow-up assays come after a bar, where shown). An excerpt weighted towards active compounds, which were near 4.5% of everything screened.

C/C(=N/Nc1ccccc1[N+](=O)[O-])c1ccc([N+](=O)[O-])cc1	none (no result: p97 inhibitor, CHOP inh)
O=C(CN1C(=O)S/C(=C\c2ccccc2)C1=O)NNC(=O)c1ccccc1O	none
CCCOc1ccccc1C1CC(=O)NC(C)=C1C(=O)OCC(C)C (centres undefined)	CHOP inh 99.1 | CHOP inh conf 116.1
COc1ccc(N=CC2=C(O)c3ccccc3C2=O)c(OC)c1	CHOP inh 100.3 | CHOP inh conf 132.7
CCCOc1ccc(N2C(=O)CC(SC(=NC)Nc3ccc(F)cc3)C2=O)cc1 (centres undefined)	CHOP inh 100.2 | CHOP inh conf 100.3
O=C(COC(=O)c1ccccn1)NCCc1ccc(Cl)cc1	none (no result: M18AAP inhibitor, HCV NS3 hel inh, p97 inhibitor, CHOP inh)
CCOC(=O)c1ccc(NC(=O)Cn2nnc(-c3ccccc3F)n2)cc1	none
COc1ccccc1/C=C\C=N\n1c(C2CCCCC2)n[nH]c1=S	CHOP inh 108 | CHOP inh conf inactive
CC1=NN2C(=N)/C(=C\c3ccc(SCc4ccccc4)o3)C(=O)N=C2S1	none
Cc1ccc(C(=O)NCCC(=O)N2CCC3(CC2)NCCc2[nH]cnc23)cc1C	none (no result: p97 inhibitor, CHOP inh)
COc1ccc2[nH]c3c(=O)n(/N=C/[C@H]4C(C)C=C(C)CC4C)c(=O)[nH]c3c2c1 (some centres undefined)	CHOP inh 108.9 | CHOP inh conf inactive
OC(c1ccc(OCc2ccccc2)cc1)c1nnc(-c2ccccc2)o1 (centres undefined)	CHOP inh 97.1 | CHOP inh conf inactive
O/N=C/c1cc(Cl)ccc1OCc1cccc2ccccc12	CHOP inh 112.7 | CHOP inh conf inactive
CCCCn1c(SCc2nc(N)nc(N3CCCCC3)n2)nc2c1c(=O)n(C)c(=O)n2C	CHOP inh 98.0 | CHOP inh conf inactive
O=C(OCn1ncc(Br)c(Br)c1=O)c1ccccc1Cl	CHOP inh 111 | CHOP inh conf 124
O=C(Nc1ccc(Oc2ccccc2)cc1)C1CCN(c2c3c(nc4ncnn24)CCC3)CC1	CHOP inh 104.3 | CHOP inh conf 92.1
Cc1sc2nc(SCc3ccccc3)n(Cc3ccco3)c(=O)c2c1C	none
CCCc1ccc(Oc2cn[nH]c2-c2ccc(O)c(C)c2O)cc1	CHOP inh 104.8 | CHOP inh conf inactive
C/C(=N\N=C(/N)SC1CC(=O)N(c2ccc(Cl)c(Cl)c2)C1=O)c1cccs1 (centres undefined)	CHOP inh 109.9 | CHOP inh conf inactive
COc1ccccc1NCC(O)COc1ccc(C(C)(C)C)cc1 (centres undefined)	CHOP inh 105.1 | CHOP inh conf 120.0
Cc1ccc(-n2c(C)cc(C3N=C(N)Nc4nc5ccccc5n43)c2C)c(C)c1 (centres undefined)	CHOP inh 100 | CHOP inh conf inactive
Cc1ccc(C)c(NC(=O)C2CC3c4ccccc4C2c2ccccc23)c1 (centres undefined)	CHOP inh 99 | CHOP inh conf inactive
Cc1cc(C(=O)COC(=O)c2ccccc2O)c(C)n1Cc1cccs1	CHOP inh 108.7 | CHOP inh conf 111.0
Cc1cc(-c2nn(-c3ccccc3F)cc2CN2CCN(c3ccncc3)CC2)c(C)s1	none
Cc1cccc(NC(=O)/C(=C\c2ccc([N+](=O)[O-])o2)NC(=O)c2ccc(Cl)cc2)c1	CHOP inh 101.1 (no result: UPR CHOP act, XBP1 UPR activ) | CHOP inh conf inactive
CSc1c(CC(=O)NCCCO)n(Cc2ccccc2)c2ccccc12	none (no result: p97 inhibitor, CHOP inh)
COCCn1c(=NC(=O)/C=C/c2ccccc2)sc2cc(NC(C)=O)ccc21	CHOP inh 100 | CHOP inh conf inactive
O=C(O)COn1c(-c2ccc(Cl)cc2)nc2ccc(Cl)cc21	none
Cc1cc(=O)[nH]c(SCC(=O)NCCC2=CCCCC2)n1	none
O=C(COC(=O)CNS(=O)(=O)c1cccc(Br)c1)Nc1ccccc1Sc1ccccc1	CHOP inh 96.2 | CHOP inh conf inactive
COc1ccc(C(=O)NCCNc2nc3ccc(C)cc3cc2C#N)cc1	none (no result: p97 inhibitor, CHOP inh)
CC1(C)OC(=O)C(=CNc2ncccn2)C(=O)O1	none
CCC1CCCCN1S(=O)(=O)c1ccc(C(=O)Nc2nnc(-c3ccccc3Cl)o2)cc1 (centres undefined)	CHOP inh 107.0 | CHOP inh conf 102.3
COc1ccc(-c2n[nH]c(C)c2-c2cnn(-c3ccccc3)c2)c(O)c1C	CHOP inh 98.6 | CHOP inh conf inactive
Cn1c(=O)[nH]c(=O)c2c1nc([N+](=O)[O-])n2Cc1ccccc1	CHOP inh 106.5 | CHOP inh conf 121.3
CC(=O)Nc1nc2c(ccc3ccccc32)s1	none (no result: p97 inhibitor, CHOP inh)
CS(=O)(=O)c1nc(-c2ccccc2)cc(C(F)(F)F)n1	none (no result: CHOP inh) | CHOP inh conf 117
CC1CCc2nc(NC(=O)CSc3nc4ccccc4o3)sc2C1 (centres undefined)	CHOP inh 96.7 | CHOP inh conf inactive
OC(CNCCc1ccc(C(F)(F)F)cc1)COc1ccc2ccccc2c1 (centres undefined)	CHOP inh 108.5 | CHOP inh conf 123.2
CN(C)c1ccc(/C=C2\SC(=O)N(CCc3nnc(N)s3)C2=O)cc1	CHOP inh 100 | CHOP inh conf 127
CNC(=O)/C(C#N)=C/c1ccc(-c2ccc(Cl)cc2)o1	CHOP inh 97.2 | CHOP inh conf inactive
CCSc1nc2ccccc2n1C(=O)/C=C/c1ccc(OC)c(OC)c1	CHOP inh 105.0 | CHOP inh conf 113.7
Cc1ccc(S(=O)(=O)NCc2cccnc2)cc1	none (no result: p97 inhibitor, CHOP inh)
O=c1ccc(-c2ccc(S(=O)(=O)Nc3cccc([N+](=O)[O-])c3)s2)n[nH]1	none (no result: p97 inhibitor, CHOP inh)
CCCOC(=O)COC(=O)c1ccccc1NC(=O)c1ccccc1	none
COc1ccc(/C=N/NC(=O)c2ccco2)cc1Cn1nc(C)cc1C	none
FC(F)(F)c1cc(-c2cccs2)nc(N2CCOCC2)n1	CHOP inh 100 | CHOP inh conf inactive
CCCc1cc(-c2nc(N)ncc2-c2ccc3c(c2)OCCCO3)c(O)cc1OC	CHOP inh 106 | CHOP inh conf 122
O=C(C1CCN(S(=O)(=O)c2ccccc2)CC1)N1CCN(Cc2ccccc2)CC1	none (no result: p97 inhibitor, CHOP inh)
O=C(Oc1ccc(NC2=C(Cl)C(=O)c3ccccc3C2=O)cc1)c1ccc([N+](=O)[O-])cc1	none (no result: UPR CHOP act, XBP1 UPR activ)
O=C(COCC(=O)Nc1cccc(C(F)(F)F)c1)Nc1cccc(C(F)(F)F)c1	CHOP inh 103.0 | CHOP inh conf 115.9

Bioassay records: PubChem BioAssay, several laboratories
